From ChEMBL document CHEMBL1128703, “Chromophore-modified antitumor anthracenediones: synthesis, DNA binding, and cytotoxic activity of 1,4-bis[(aminoalkyl)amino]benzo[g]-phthalazine-5,10-diones” (J Med Chem, 1995) come the findings set out here.

Assay [1] deals with LoVo. The assay can be described thus: (§1) Inhibitory activity against human colon adenocarcinoma cell line LoVo/Dx. Type of assay: functional, cell-based. The gist of the method: (§2)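 LoVo and doxorubicin-resistant LoVo/Dx grown in Ham's F12 with 10% FCS, glutamine, BME vitamins, HEPES, pen/strep; 37 °C, CO2, mycoplasma-checked by DAPI. Seeded 2.5 × 10^4 cells/mL, preincubated 24 h, then drug exposure 144 h. MTT read-out at 570 nm; IC50 (μg/mL) as concentration inhibiting growth by 50%, at least three runs averaged.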

Assay [2] can be described thus: (§3) Resistance index as the ratio of IC50 value against LoVo/Dx to that of LoVo cell lines. Type of assay: functional. The gist of the method:
(§4)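 LoVo and LoVo/Dx, each seeded 2.5 × 10^4 cells/mL, preincubated 24 h, exposed to drug 144 h; MTT formazan read at 570 nm. Resistance index = IC50 in LoVo/Dx divided by IC50 in LoVo.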

The subject of assay [3] is LoVo. The assay can be described thus: Inhibitory activity against human colon adenocarcinoma cell line LoVo. Type of assay: functional, cell-based. The essentials:
as §2

In assay [4] the test system is HT-29. The assay is described as follows: Inhibitory activity against human tumor cell line HT-29. The class given is functional, cell-based. The essentials:
(§5)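 Fibrosarcoma HT-1080, colon HT-29, breast MCF-7 and melanoma A-375 adapted to complete RPMI 1640; seeded 2.5 × 10^4 cells/mL, preincubated 24 h, exposed to drug 144 h. MTT assay, formazan dissolved in DMSO, absorbance per well read; IC50 (M) taken as concentration giving 50% growth inhibition.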

Assay [5] relates to HT-1080. The assay is described as follows: Inhibitory activity against human tumor cell line HT1080. Type of assay: functional, cell-based. The gist of the method: as §5
The target of assay [6] is Nucleic Acid. The assay is described as follows: Ki value was measured for the binding of compound to DNA in ETN. The class given is nucleic-acid assay, Bos taurus. The essentials:
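UV-vis titration: DNA added to ligand at fixed concentration in 10 mM Tris, 2 mM EDTA, NaCl to ionic strength 0.15 M, pH 7.0, 25 °C. Bound/free ligand from absorbance at wavelength of largest change (isosbestic points present); intrinsic constant and site size fitted by least squares to the neighbour-exclusion equation.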

The next assay relates to MCF7. The assay can be described thus: Inhibitory activity against human tumor cell line MCF-7 breast adenocarcinoma. Type of assay: functional, cell-based. The essentials:
as §5

Assay [7] relates to LoVo. The description is as §3. The class given is functional, Homo sapiens. The essentials: as §4
Assay [8] has as its system Nucleic Acid. The assay can be described thus: dichroism data for visible band in the compound to DNA in ETN. The class given is nucleic-acid assay. The conditions noted are these: Bos taurus. The essentials:
(§6)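 Dichroism in Tris-EDTA-NaCl buffer, ionic strength 0.1, pH 7.0, 25 °C. CD given as Δε from ellipticity, path length and molar concentration. Linear dichroism with DNA oriented in rotating quartz cell at 600-800 rpm, four accumulations; ligand orientation angle derived from ligand/DNA reduced LD ratio, taking bases at 90°.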

The subject of another assay is A-375. The assay is described as follows: Inhibitory activity against human tumor cell line […] melanoma. The class given is functional, cell-based. The essentials: as §5
Assay [9] has as its system HT-29. The assay is described as follows: Inhibitory activity against human tumor cell line HT-29. Type of assay: functional, cell-based. The essentials:
as §5

In assay [10] the test system is Nucleic Acid. The assay can be described thus: dichroism data for visible band in the compound to calf thymus DNA in ETN. Type of assay: nucleic-acid assay. The settings on record: Bos taurus. The gist of the method: as §6
In assay [11] the test system is HT-1080. The assay is described as follows: Inhibitory activity against human tumor cell line HT1080. The class given is functional, cell-based. The essentials: as §5
Assay [12] concerns HT-1080. The assay can be described thus: inhibit the cellular growth by 50% was determined against human tumor cell line HT1080. Type of assay: functional, cell-based. The essentials: as §5
The subject of assay [13] is HT-29. The assay is described as §1. Type of assay: functional, cell-based. The settings on record: in the assay text read “HT-29” for “LoVo/Dx”.

The structures appear in SMILES notation.

A word on the IC50: it is the point on the concentration scale where inhibition reaches its midpoint.

Take `O=C1c2ccccc2C(=O)c2c(NCc3ccccc3)nnc(NCc3ccccc3)c21`: the values for the IC50 in the assay with LoVo [1] and in the assay with LoVo [3] were 1300 nM and 1400 nM, respectively. For the same compound, the RI in [2] worked out at 0.9.

Consider `CCN(CC)CCNc1nnc(NCCN(CC)CC)c2c1C(=O)c1ccccc1C2=O`, for which the IC50 with LoVo [1] came out at 1700 nM; in the assay with LoVo [3], 180 nM. For the same compound, the RI in assay [2] is listed as 9.4.

For the compound `OCCCNc1nnc(NCCCO)c2cc3ccccc3cc12`, the results for the IC50 with LoVo [1] and with LoVo [3] were 36000 nM and greater than 9600 nM, respectively. For the same compound, the RI in assay [2] is greater than 3.7.

On to `Cl.O=C1c2ccccc2C(=O)c2c(NCCCO)nnc(NCCCO)c21`, for which the IC50 in the assay on LoVo [1] was less than 2000 nM; in the assay with LoVo [3], 76 nM. Further, in assay [2], the RI is given as less than 26.

For `Cl.O=C1c2ccccc2C(=O)c2c(NCCNCCO)nnc(NCCNCCO)c21`, the IC50 turned out to be 410 nM with HT-29 [4]; 39000 nM in the assay with LoVo [1]; 1300 nM in the assay with HT-1080 [5]; 720 nM with MCF7; 2700 nM with LoVo [3]. Also, on Nucleic Acid [6], the Ki was 47000 M⁻¹. In the assay on LoVo [7], the RI was found to be 14.4. The LD in the assay on Nucleic Acid [8] is -0.13.

Take `CN(C)CCNc1nnc(NCCN(C)C)c2c1C(=O)c1ccccc1C2=O.Cl`: the concentration for half-maximal inhibition (IC50) in the assay on HT-29 [4] came out at 9.4 nM; in the assay with LoVo [1] it was 440 nM; with HT-1080 [5] it was 46 nM; with A-375, 33 nM; in the assay with MCF7 it was 0.95 nM; in the assay on LoVo [3] it was 73 nM. Also, the RI in assay [2] is listed as 6.

For the compound `O=C1c2c(O)ccc(O)c2C(=O)c2c(NCCNCCO)ccc(NCCNCCO)c21` [MITOXANTRONE], the IC50 is 17 nM with HT-29 [4]; 530 nM in the assay with LoVo [1]; 66 nM in the assay on HT-1080 [5]; 26 nM with A-375; 20 nM in the assay with MCF7; 9.7 nM in the assay with LoVo [3]. In addition, in assay [2], the RI is given as 54.6.

In the case of `OCCNCCNc1nnc(NCCNCCO)c2cc3ccccc3cc12`, the figures for the IC50 in the assay on LoVo [1] and in the assay with LoVo [3] were greater than 260000 nM and greater than 8100 nM, respectively.

In the case of `Cl.Nc1nnc(NCCNCCO)c2c1C(=O)c1ccccc1C2=O`, on Nucleic Acid [6], the Ki amounted to 45000 M⁻¹. Further, the IC50 in the assay on A-375 turned out to be 0.47 nM; in the assay with HT-29 [9] it was 5.2 nM; with MCF7, 47 nM; in the assay with HT-1080 [11], 8.3 nM. This compound came in with an LD with Nucleic Acid [10] of -0.13.

`CN(C)CCNc1nnc(N)c2c1C(=O)c1ccccc1C2=O`: the IC50 worked out at 34 nM in the assay with HT-1080 [12] and 6.5 nM in the assay with HT-29 [13].

Take `O=C1c2ccccc2C(=O)c2c(NCCNCCO)ccc(NCCNCCO)c21` [AMETANTRONE]: the results for the IC50 with LoVo [1] and with LoVo [3] were 92000 nM and 580 nM, respectively. On Nucleic Acid [6], the Ki was determined as 340000 M⁻¹. In addition, in the assay with LoVo [7], the RI was 158.6. This compound had an LD in the assay on Nucleic Acid [8] of -0.13.

As to `O=C1c2ccccc2C(=O)c2c(NCCN3CCCCC3)nnc(NCCN3CCCCC3)c21`, the IC50 with LoVo [1] was determined as 1200 nM; in the assay with LoVo [3] it was 260 nM. The RI in assay [2] is reported as 4.6.

`COc1cccc2c1C(=O)c1c(O)c3c(c(O)c1C2=O)C[C@@](O)(C(=O)CO)C[C@@H]3O[C@H]1C[C@H](N)[C@H](O)[C@H](C)O1` [DOXORUBICIN]: the results for the IC50 with LoVo [1] and with LoVo [3] were 6000 nM and 43 nM, respectively. Besides, in [2], the RI is 139.5.

With `CN(C)CCCNc1nnc(NCCCN(C)C)c2c1C(=O)c1ccccc1C2=O`, the IC50 worked out at 1000 nM with LoVo [1] and 49 nM in the assay on LoVo [3]. The RI in assay [2] is recorded as 20.4.
